In ChEMBL document CHEMBL3352243, “Ligand-based virtual screening identifies a family of selective cannabinoid receptor 2 agonists” (Bioorg Med Chem, 2015):
Converted amounts (≈) assume the structure as drawn.

Columns and labels:
[1] = biological target: T1, Cannabinoid receptor 2 (Homo sapiens, UniProt P34972); experiment: Agonist activity at human CB2R expressed in CHO cells assessed as reduction in forskolin-induced cAMP accumulation by beta-galactosidase based complementation immunoassay; assay type: functional, cell-based
How it was run: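 hCB2R CHO-K1 cells plated overnight at 37 °C, 5% CO2; anti-cAMP antibody added, then compound (final 0.2% DMSO) with 20 μM forskolin for 30 min at 37 °C. Lysis/substrate 1 h, then EA detection reagent 3 h at room temperature; luminescence read and normalised to forskolin+solvent wells (100%). EC50 by 4-parameter nonlinear fit of pooled 3–4 independent experiments.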
Target sequence in this assay (P34972 whole entry): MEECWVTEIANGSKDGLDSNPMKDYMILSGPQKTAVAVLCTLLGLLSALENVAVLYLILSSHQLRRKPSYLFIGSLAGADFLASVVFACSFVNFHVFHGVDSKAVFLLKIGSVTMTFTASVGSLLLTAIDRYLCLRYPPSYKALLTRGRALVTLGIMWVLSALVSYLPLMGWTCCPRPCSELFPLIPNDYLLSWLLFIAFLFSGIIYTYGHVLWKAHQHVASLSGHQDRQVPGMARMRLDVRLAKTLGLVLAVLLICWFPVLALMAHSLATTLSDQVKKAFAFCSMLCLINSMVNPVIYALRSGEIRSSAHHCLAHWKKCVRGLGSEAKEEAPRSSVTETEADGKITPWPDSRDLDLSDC

[2] = biological target: T1, Cannabinoid receptor 2; experiment: Agonist activity at human CB2R expressed in CHO cells assessed as reduction in forskolin-induced cAMP accumulation at 1 uM by beta-galactosidase based complementation immunoassay; parameters: reference not given here
Target sequence in this assay (P34972 whole entry, looked up): as the sequence (P34972 whole entry) above

[3] = biological target: T1, Cannabinoid receptor 2; experiment: Agonist activity at human CB2R expressed in CHO cells assessed as reduction in forskolin-induced cAMP accumulation at 3 uM by beta-galactosidase based complementation immunoassay; assay type: functional, cell-based; parameters: reference not given here
How it was run: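 CHO-K1 cells expressing hCB2R, 15,000 per well, incubated overnight at 37 °C, 5% CO2, then anti-cAMP antibody added. Test agent at single concentration with 20 μM forskolin (0.2% DMSO final), 30 min at 37 °C. Lysis/substrate 1 h, then EA reagent 3 h, both at rt in the dark; luminescence read and expressed as % of forskolin+solvent control wells.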
Target sequence in this assay (P34972 whole entry): as above

[4] = biological target: T2, Cannabinoid receptor 1 (Homo sapiens, UniProt P21554); experiment: Agonist activity at human CB1R expressed in CHO cells assessed as reduction in forskolin-induced cAMP accumulation by beta-galactosidase based complementation immunoassay; assay type: functional, cell-based
How it was run: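 CHO-K1 cells expressing hCB1R, 15,000 per well, incubated overnight at 37 °C, 5% CO2, then given anti-cAMP antibody. Compounds were added with 20 μM forskolin (final DMSO 0.2%) for 30 min at 37 °C. Lysis/substrate step 1 h and EA detection 3 h, both at rt in the dark, then luminescence read.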

[5] = biological target: T1, Cannabinoid receptor 2; experiment: Displacement of [3H]WIN-55212-2 from human CB2R expressed in CHO cells; assay type: cell-based
How it was run: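 Membranes from CHO cells expressing hCB2R incubated with test compound and tritiated WIN-55212 (0.8 nM), 2 h, 37 °C. Non-specific binding defined with 5 μM WIN-55212. Scintillation counting of bound ligand; Ki via Cheng–Prusoff with radioligand Kd; duplicate.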
Target sequence in this assay (P34972 whole entry): as above

[6] = biological target: T2, Cannabinoid receptor 1; experiment: Displacement of [3H]CP55940 from human CB1R expressed in CHO cells; assay type: cell-based
How it was run: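 Membranes from CHO cells expressing hCB1R incubated with test compound and [3H]CP 55,940 (0.5 nM) for 2 h at 37 °C. Non-specific binding defined with 10 μM WIN-55212. Bound radioligand measured by scintillation counting. Ki from Cheng–Prusoff using radioligand Kd; run in duplicate.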

[7] = Aqueous kinetic solubility of the compound at pH 7 at 37 degC by turbidimetric assay; assay type: physicochemical; conditions: read-out: Kinetic_solubility
How it was run: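 Turbidimetric method: DMSO dilutions added to phosphate-buffered saline pH 7.4 at final 1, 3, 10, 30, 100 μM (1% DMSO), 7 replicates per concentration. Incubated 2 h at 37 °C, then absorbance read at 620 nm. Value is the mid-point of the precipitation range between upper and lower solubility limits.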

[8] = tested on: Liver; experiment: Half life in mouse liver microsomes in presence of NADPH by LC-MS/MS method; assay type: ADME
How it was run: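 Mouse liver microsomes incubated with compound at 37 °C with NADPH. Reactions stopped with methanol containing internal standard, centrifuged, supernatant analysed by LC–MS/MS.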

T2 sequence (P21554 whole entry): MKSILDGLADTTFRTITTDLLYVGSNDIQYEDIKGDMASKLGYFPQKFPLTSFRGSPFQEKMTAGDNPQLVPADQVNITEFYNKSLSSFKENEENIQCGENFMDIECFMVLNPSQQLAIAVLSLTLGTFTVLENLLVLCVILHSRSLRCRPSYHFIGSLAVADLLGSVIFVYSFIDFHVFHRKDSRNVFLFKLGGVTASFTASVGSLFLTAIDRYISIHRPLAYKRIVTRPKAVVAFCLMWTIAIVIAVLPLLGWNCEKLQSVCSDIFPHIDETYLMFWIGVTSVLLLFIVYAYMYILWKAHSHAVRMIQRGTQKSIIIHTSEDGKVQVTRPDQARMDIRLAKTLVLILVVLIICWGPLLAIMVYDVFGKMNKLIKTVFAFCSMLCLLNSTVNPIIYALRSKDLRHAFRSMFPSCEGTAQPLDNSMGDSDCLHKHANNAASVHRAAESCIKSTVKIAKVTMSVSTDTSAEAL

Q: Which EC50 [1] does the source give for `N#Cc1ccccc1CSc1nnc2c(n1)[nH]c1ccc(Br)cc12` here?
A: Its EC50 is over 3000 nM.

Q: For `CCCCCCSC1=C(C#N)C(c2ccc(F)cc2)NC(=O)N1` (centres undefined), which Activity [2] is on record?
A: The Activity was 121%.

Q: What about the Activity [3] of the same molecule?
A: The Activity was 114%.

Q: Which EC50 [4] does the source give for `N#Cc1cccc(CSc2nnc3c(n2)[nH]c2ccccc23)c1` here?
A: The EC50 was over 30000 nM.

Q: What about the EC50 [1] of the same molecule?
A: The EC50 was 6450 nM.

Q: Which EC50 [1] does the source give for `Clc1ccc(CSc2nnc3c(n2)[nH]c2ccccc23)cc1` here?
A: The EC50 was over 3000 nM.

Q: With `N#Cc1ccccc1CSc1nnc2c3ccccc3n(C(=O)c3ccno3)c2n1` as the molecule, how does the EC50 [1] read?
A: The EC50 was 19 nM.

Q: And the Ki [5]?
A: The Ki was 450 nM.

Q: And the Ki [6]?
A: Its Ki is over 60000 nM.

Q: What about the solubility kinetic [7] of the same molecule?
A: The solubility kinetic was 6.5 µM (≈ 2.68 µg/mL).

Q: Which EC50 [1] does the source give for `Fc1ccccc1CSc1nnc2c3ccccc3n(Cc3ccccc3)c2n1` here?
A: The EC50 was 850 nM.

Q: What about the Ki [5] of the same molecule?
A: The Ki was 215 nM.

Q: What about the Ki [6] of the same molecule?
A: Its Ki is 275 nM.

Q: What does the source list for `N#Cc1ccccc1CSc1nnc2c3ccccc3n(C(=O)c3ccc(OC(F)(F)F)cc3)c2n1`?
A: EC50 [1]: 73 nM; Ki [5]: 380 nM; Ki [6]: > 60000 nM

Q: For `O=C(c1ccccc1)n1c2ccccc2c2nnc(SCc3ccccc3[N+](=O)[O-])nc21`, which EC50 [1] is on record?
A: Its EC50 is 75 nM.

Q: And the Ki [5]?
A: Its Ki is 235 nM.

Q: What about the Ki [6] of the same molecule?
A: The Ki was over 60000 nM.

Q: For `CCCCSc1nnc2c(n1)OC(CC)Nc1ccccc1-2` (centres undefined), which Activity [2] is on record?
A: The Activity was 47.8%.

Q: And the Activity [3]?
A: The Activity was 44.3%.

Q: Which results are given for `O=[N+]([O-])c1ccccc1CSc1nnc2c(n1)[nH]c1ccccc12`?
A: EC50 [4]: > 30000 nM; EC50 [1]: 33 nM; t1/2 [8]: 43 min; Ki [5]: 155 nM; Ki [6]: > 60000 nM

Q: What does the source list for `CCCCCSc1nnc2c3ccccc3n(C)c2n1`?
A: Activity [2]: 129%; Activity [3]: 110%

Q: What does the source list for `CCCCCCSC1=C(C#N)C(c2cccc([N+](=O)[O-])c2)NC(=O)N1` (centres undefined)?
A: Activity [2]: 63.2%; Activity [3]: 39.9%

Q: With `CCCCCCSC1=C(C#N)C(c2ccccc2Cl)NC(=O)N1` (centres undefined) as the molecule, how does the Activity [2] read?
A: Its Activity is 98.2%.

Q: And the Activity [3]?
A: The Activity was 119%.

Q: For `N#Cc1ccccc1C[S+]([O-])c1nnc2c(n1)[nH]c1ccccc12` (centres undefined), which EC50 [1] is on record?
A: Its EC50 is 3550 nM.

Q: For `CCC1(C)Cc2c(sc3nc(SCCC(C)C)nc(N)c23)CO1` (centres undefined), which Activity [2] is on record?
A: The Activity was 111%.

Q: What about the Activity [3] of the same molecule?
A: Its Activity is 98.4%.

Q: Which EC50 [1] does the source give for `Cn1c2ccccc2c2nnc(SCc3ccccc3C#N)nc21` here?
A: Its EC50 is over 3000 nM.

Q: Which EC50 [1] does the source give for `N#Cc1ccccc1CSc1nnc2c3ccccc3n(C(=O)c3ccccc3)c2n1` here?
A: The EC50 was 113 nM.

Q: And the Ki [5]?
A: Its Ki is 300 nM.

Q: What about the Ki [6] of the same molecule?
A: Its Ki is over 10000 nM.

Q: What about the solubility kinetic [7] of the same molecule?
A: The solubility kinetic was 2 µM (≈ 0.843 µg/mL).

Q: Which Activity [2] does the source give for `CCCCCCSC1=C(C#N)C(c2ccc(Cl)cc2)NC(=O)N1` (centres undefined) here?
A: The Activity was 108%.

Q: And the Activity [3]?
A: The Activity was 138%.

Q: For `CC(=O)n1c2ccccc2c2nnc(SCc3ccccc3C#N)nc21`, which EC50 [1] is on record?
A: Its EC50 is over 3000 nM.

Q: Which EC50 [1] does the source give for `N#Cc1ccccc1CSc1nnc2c3ccccc3n(C(=O)c3ccco3)c2n1` here?
A: The EC50 was 46 nM.

Q: And the Ki [5]?
A: The Ki was 490 nM.

Q: What about the Ki [6] of the same molecule?
A: Its Ki is over 10000 nM.

Q: What does the source list for `N#Cc1ccccc1CSc1nnc2c3ccccc3n(C(=O)N3CCOCC3)c2n1`?
A: EC50 [1]: 92 nM; solubility kinetic [7]: 10.5 µM (≈ 4.52 µg/mL)

Q: For `Clc1ccccc1CSc1nnc2c(n1)[nH]c1ccccc12`, which EC50 [1] is on record?
A: The EC50 was over 3000 nM.

Q: What does the source list for `CCCCCCCC1C(=O)NC(=S)N(c2ccccc2)C1=O` (centres undefined)?
A: Activity [2]: 111%; Activity [3]: 98.1%

Q: For `CCCCCCSc1nnc2c(n1)[nH]c1ccccc12`, which Activity [2] is on record?
A: Its Activity is 102%.

Q: What about the Activity [3] of the same molecule?
A: The Activity was 76%.

Q: For `Cc1ccc(-c2cccc3[nH]c4nc(SCc5ccccc5C#N)nnc4c23)cc1`, which EC50 [1] is on record?
A: The EC50 was over 3000 nM.

Q: For `CCCCCSc1nnc2c(n1)[nH]c1ccccc12`, which Activity [2] is on record?
A: Its Activity is 86.2%.

Q: What about the Activity [3] of the same molecule?
A: Its Activity is 73.1%.

Q: Which EC50 [1] does the source give for `CCn1c2ccccc2c2nnc(SCc3ccccc3C#N)nc21` here?
A: Its EC50 is 674 nM.

Q: With `O=C(O)c1ccccc1CSc1nnc2c(n1)[nH]c1ccccc12` as the molecule, how does the EC50 [1] read?
A: Its EC50 is 2180 nM.

Q: For `Fc1ccc(CSc2nnc3c(n2)[nH]c2ccccc23)cc1`, which EC50 [1] is on record?
A: Its EC50 is over 3000 nM.

Q: Which EC50 [1] does the source give for `c1ccc2c(c1)[nH]c1nc(SCC3CCCCC3)nnc12` here?
A: Its EC50 is over 3000 nM.

Q: What does the source list for `N#Cc1ccccc1CSc1nnc2c(n1)[nH]c1ccccc12`?
A: EC50 [4]: > 30000 nM; EC50 [1]: 112 nM; t1/2 [8]: 46 min; Ki [5]: 355 nM; Ki [6]: > 60000 nM; solubility kinetic [7]: 3.75 µM (≈ 1.19 µg/mL)

Q: With `Fc1ccccc1CSc1nnc2c(n1)[nH]c1ccccc12` as the molecule, how does the EC50 [1] read?
A: Its EC50 is over 3000 nM.

Q: Which EC50 [1] does the source give for `COC(=O)CCCC(=O)n1c2ccccc2c2nnc(SCc3ccccc3C#N)nc21` here?
A: The EC50 was 42 nM.

Q: What about the solubility kinetic [7] of the same molecule?
A: The solubility kinetic was 3.75 µM (≈ 1.67 µg/mL).

Q: Which results are given for `N#Cc1ccccc1CSc1nnc2c3ccccc3n(C(=O)C3CCCCC3)c2n1`?
A: EC50 [1]: 32 nM; Ki [5]: 30 nM; Ki [6]: > 60000 nM

Q: With `O=[N+]([O-])c1ccccc1CSc1nnc2c(n1)[nH]c1cccc(Br)c12` as the molecule, how does the EC50 [1] read?
A: The EC50 was 37 nM.

Q: Which EC50 [1] does the source give for `O=[N+]([O-])c1ccc(CSc2nnc3c(n2)[nH]c2ccccc23)cc1` here?
A: Its EC50 is 617 nM.
